Like-named read-outs stand apart in the source and are kept apart here.
Key:
DnaK-DnaJ complex = DnaK-DnaJ complex (Escherichia coli, UniProt P0A6Y8); assay: ATPase assay of the DnaK-DnaJ system; type: biochemical; conditions: for effect on stimulatory activity of DnaJ on DnaK ATPase: DnaJ titration
DnaK [1] = target: T1, DnaK (Escherichia coli, UniProt P0A6Y8); assay: Tryptophan fluorescence response of DnaK to ATP binding; conditions: myricetin 100 μM, DnaK 5 μM, ATP 100 μM
In short: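 Apo-DnaK (6 μM) was preincubated with test compound (125 μM) for 1 h at 37 °C. Then 500 μM ATP or buffer (Tris, KCl, MgCl2, pH 7.4) was added as one-fifth of the final volume; these are pre-mix concentrations. Tryptophan emission was scanned from 300–400 nm at 295 nm excitation. Runs were done in triplicate.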

DnaK [2] = target: T1, DnaK; assay: Intrinsic ATPase activity of DnaK; type: biochemical
In short: (§1)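 ATP turnover was measured for purified E. coli DnaK (His-tag cleaved) in the established ATPase assay, alone or with the stimulating partner named. Results are means of triplicates ± SEM.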

DnaK (wild type) = DnaK (wild type) (Escherichia coli, UniProt P0A6Y8); assay: Tryptophan fluorescence quench, apparent affinity of myricetin for DnaK; type: binding; conditions: apparent affinity (Kapp), wild type DnaK 3 μM, ATP 1 mM
In short: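 Test compound was added at various concentrations to wild-type DnaK, read at 342 nm (Ex 295 nm) for tryptophan fluorescence quench. Conditions were 5 μM nucleotide-free DnaK alone, 5 μM DnaK with 2 mM ATP, or 3 μM DnaK with 1 mM ATP. Apo-DnaK was eluted from the ATP column with 1 M NaCl. DnaK-free controls were subtracted. Triplicates, ± SEM.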

DnaK [3] = target: T1, DnaK; assay: Peptide substrate; type: biochemical; conditions: model substrate NRLLLTG
In short: as §1

DnaK-DnaJ-GrpE = DnaK-DnaJ-GrpE (Escherichia coli, UniProt P0A6Y8); assay: ATPase assay of DnaK-DnaJ in the presence of GrpE; type: biochemical; conditions: saturating GrpE (2 μM); DnaK 0.6 μM, DnaJ 1 μM
In short: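 Purified E. coli DnaK (0.6 μM) and DnaJ (1 μM), with His-tags cleaved, were run in the established ATPase assay with GrpE at 2 μM or a range of GrpE levels. Test compound was given as a dose series, and IC50 was taken from the dose response. Values are means of triplicates ± SEM.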

DnaJ = DnaJ (Escherichia coli, UniProt P08622); assay: Isothermal calorimetry; type: binding; conditions: DnaJ 10 μM; titrations noisy
[4] = target: J domain (residues 2–108) (Escherichia coli, UniProt P08622); assay: Isothermal calorimetry; type: binding; conditions: truncated J domain residues 2–108
DnaK K106A = DnaK K106A (Escherichia coli, UniProt P0A6Y8, K106A); assay: Tryptophan fluorescence quench, DnaK K106A control mutant; type: binding
In short: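 DnaK alanine mutants were used at 3 μM with 1 mM ATP. Test compound was added at various concentrations, and quench of intrinsic tryptophan fluorescence was read at 342 nm (Ex 295 nm). Readings from controls lacking DnaK were subtracted, and apparent affinity was derived from the concentration series.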

DnaK-DnaJ interaction = DnaK-DnaJ interaction (Escherichia coli, UniProt P0A6Y8); assay: DnaK-DnaJ interaction by FRET; type: binding; conditions: for effect on binding of DnaJ to DnaK: ATP 2 mM
DnaK-GrpE = DnaK-GrpE (Escherichia coli, UniProt P0A6Y8); assay: GrpE-mediated stimulation of DnaK ATP turnover; type: biochemical
In short: as §1

DnaK-DnaJ = DnaK-DnaJ (Escherichia coli, UniProt P0A6Y8); type: binding
In short: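 Firefly luciferase was partially digested and adsorbed onto microtiter wells. DnaK was added with DnaJ titrated, in the presence or absence of test compound. Bound DnaK was detected with an anti-DnaK antibody. Each point is the mean of triplicates ± SEM.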

DnaK-J domain = DnaK-J domain (Escherichia coli, UniProt P0A6Y8); assay: J domain stimulation of DnaK ATP turnover; type: biochemical
In short: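 For J-domain-stimulated turnover, His-tagged DnaJ J domain (residues 2–108) was purified with an extra gel-filtration step and stored in Tris pH 7.5 with 150 mM KCl and 5 mM MgCl2. It was then run in the established DnaK ATPase assay. Results are means of triplicates ± SEM.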

[5] = read-out: IC50 against the DnaK-DnaJ system, DnaK 0.6 μM, DnaJ 1 μM

Sequence of DnaK-DnaJ complex (P0A6Y8 whole entry, one chain of several): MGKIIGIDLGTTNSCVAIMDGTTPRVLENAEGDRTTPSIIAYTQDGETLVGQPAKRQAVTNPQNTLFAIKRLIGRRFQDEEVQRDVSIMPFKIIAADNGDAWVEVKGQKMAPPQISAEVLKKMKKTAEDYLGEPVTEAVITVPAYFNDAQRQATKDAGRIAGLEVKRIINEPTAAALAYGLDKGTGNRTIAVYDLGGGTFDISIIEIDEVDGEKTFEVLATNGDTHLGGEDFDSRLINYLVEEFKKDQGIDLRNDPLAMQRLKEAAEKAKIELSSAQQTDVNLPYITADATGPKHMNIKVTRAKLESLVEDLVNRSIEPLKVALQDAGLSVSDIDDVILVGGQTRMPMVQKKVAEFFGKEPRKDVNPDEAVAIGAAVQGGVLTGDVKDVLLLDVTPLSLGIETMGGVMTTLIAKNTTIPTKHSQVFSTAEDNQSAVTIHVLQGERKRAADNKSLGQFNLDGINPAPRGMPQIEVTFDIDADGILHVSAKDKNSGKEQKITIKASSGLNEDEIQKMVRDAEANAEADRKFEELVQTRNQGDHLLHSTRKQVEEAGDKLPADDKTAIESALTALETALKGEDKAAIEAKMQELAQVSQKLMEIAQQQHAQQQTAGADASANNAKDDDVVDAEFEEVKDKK
Sequence of DnaK-DnaJ interaction (P0A6Y8 whole entry): as the sequence (P0A6Y8 whole entry, one chain of several) above
T1 sequence (P0A6Y8 whole entry): as the sequence (P0A6Y8 whole entry, one chain of several) above
Sequence of DnaK-DnaJ (P0A6Y8 whole entry): as the sequence (P0A6Y8 whole entry, one chain of several) above
Sequence of J domain (residues 2–108) (P08622 2-108): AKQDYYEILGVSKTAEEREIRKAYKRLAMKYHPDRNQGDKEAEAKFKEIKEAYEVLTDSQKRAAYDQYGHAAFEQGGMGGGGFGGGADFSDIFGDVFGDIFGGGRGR
Sequence of DnaK K106A (P0A6Y8 whole entry K106A): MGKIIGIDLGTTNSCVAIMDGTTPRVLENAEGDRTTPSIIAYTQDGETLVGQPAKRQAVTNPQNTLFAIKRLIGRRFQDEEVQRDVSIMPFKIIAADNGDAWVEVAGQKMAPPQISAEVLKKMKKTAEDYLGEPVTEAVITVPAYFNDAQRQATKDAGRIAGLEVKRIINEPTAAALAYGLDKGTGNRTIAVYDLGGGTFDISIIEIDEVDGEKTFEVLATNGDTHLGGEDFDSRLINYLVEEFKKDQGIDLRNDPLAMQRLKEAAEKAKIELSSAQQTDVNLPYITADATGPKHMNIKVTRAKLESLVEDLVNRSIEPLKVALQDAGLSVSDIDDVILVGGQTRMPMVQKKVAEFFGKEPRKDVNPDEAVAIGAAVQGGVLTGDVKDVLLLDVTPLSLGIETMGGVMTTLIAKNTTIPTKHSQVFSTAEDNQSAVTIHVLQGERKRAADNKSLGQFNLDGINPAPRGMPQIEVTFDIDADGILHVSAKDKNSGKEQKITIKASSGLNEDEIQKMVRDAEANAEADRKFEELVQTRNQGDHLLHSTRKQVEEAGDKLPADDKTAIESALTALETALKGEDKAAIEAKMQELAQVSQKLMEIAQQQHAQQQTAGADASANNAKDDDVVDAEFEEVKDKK
Sequence of DnaK-J domain (P0A6Y8 whole entry, the tested form may be a part): as the sequence (P0A6Y8 whole entry, one chain of several) above
Sequence of DnaK-GrpE (P0A6Y8 whole entry): as the sequence (P0A6Y8 whole entry, one chain of several) above
Sequence of DnaJ (P08622 whole entry, the tested form may be a part): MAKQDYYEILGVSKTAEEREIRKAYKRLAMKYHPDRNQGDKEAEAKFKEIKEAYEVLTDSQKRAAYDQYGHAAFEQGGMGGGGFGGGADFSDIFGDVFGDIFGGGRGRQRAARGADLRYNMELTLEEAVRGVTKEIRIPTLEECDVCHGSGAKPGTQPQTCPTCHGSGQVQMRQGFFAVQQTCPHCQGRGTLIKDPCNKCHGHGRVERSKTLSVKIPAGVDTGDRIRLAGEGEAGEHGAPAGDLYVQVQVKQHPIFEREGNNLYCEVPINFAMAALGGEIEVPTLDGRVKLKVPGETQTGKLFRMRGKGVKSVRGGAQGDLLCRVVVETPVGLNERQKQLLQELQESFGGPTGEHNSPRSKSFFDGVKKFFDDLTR

`O=C(O[C@@H]1Cc2c(O)cc(O)cc2O[C@@H]1c1ccc(O)c(O)c1)c1cc(O)c(O)c(O)c1` [ECG, epicatechin-3-gallate] was tested, and the IC50 (DnaK-DnaJ complex) was 6 ± 0.9 µM.

`COc1cc(OC)c2c(=O)c(O)c(-c3ccc(OC)c(OC)c3)oc2c1` [QTE, quercetin tetramethyl (5,7,3′,4′) ether] was tested, and the IC50 (DnaK-DnaJ complex; [5]) was > 200 µM.

Molecule `O=c1cc(-c2cc(O)c(O)c(O)c2)oc2cc(O)cc(O)c12` [hieracin] has an IC50 (DnaK-DnaJ complex; [5]) of 28.2 µM.

With `O=c1c(O)c(-c2ccc(O)cc2)oc2cc(O)cc(O)c12` [kaempferol] the IC50 (DnaK-DnaJ complex) was > 200 µM.

Work on `O=c1cc(-c2ccc(O)c(O)c2)oc2cc(O)cc(O)c12` [luteolin] yielded an IC50 (DnaK-DnaJ complex) of 9.4 µM.

`O=c1c(O)c(-c2cc(O)c(O)c(O)c2)oc2cc(O)cc(O)c12` [myricetin] was tested, and the “tryptophan fluorescence response to ATP binding” value (DnaK [1]) was “responded normally”, the “effect on intrinsic ATPase activity of DnaK” value (DnaK [2]) was “no effect” and the Kd (DnaK (wild type)) was 55 ± 7 µM. The “effect on peptide-mediated stimulation of ATP turnover” value (DnaK [3]) was “no effect”, the “apparent affinity of myricetin in the presence of DnaJ and GrpE” value (DnaK-DnaJ-GrpE) was “significantly enhanced” and the “binding to DnaJ by ITC” value (DnaJ) was “no apparent affinity”. The “binding to J domain by ITC” value [4] was “failed to bind”, the Kd (DnaK K106A) was 43 ± 5 µM and the “weakening of Kapp between DnaJ and DnaK” value (DnaK-DnaJ interaction; 25 μM myricetin, Kapp approx. 560 nM without compound) was 5.3 fold. The “effect on binding of DnaJ to DnaK” value (DnaK-DnaJ interaction) was “significantly reduced”, the “effect on stimulation of DnaK by GrpE” value (DnaK-GrpE) was “did not influence” and the “decrease of maximal amount of bound DnaK” value (DnaK-DnaJ; 20 μM myricetin) was “approximately 40%”. For the same molecule, the “amount of DnaJ required to promote DnaK binding to luciferase” value (DnaK-DnaJ; 20 μM myricetin (62 nM without compound)) was 1 µM, the IC50 (DnaK-DnaJ complex) was 14.5 µM and the “inhibition (up to, maximal)” value (DnaK-DnaJ complex; DnaK 0.6 μM, DnaJ 1 μM) was “up to 75%”. For the same molecule, the “effect on stimulatory activity of DnaJ on DnaK ATPase” value (DnaK-DnaJ complex; myricetin 50 μM) was “dramatically weakened”, the “effect on stimulatory activity of DnaJ on DnaK ATPase” value (DnaK-DnaJ complex; myricetin 200 μM) was “completely suppressed” and the inhibition at 200 µM (DnaK-DnaJ complex; read-out: percent inhibition) was 75%. The “effect on J domain stimulatory activity” value (DnaK-J domain) was “able to block”.

In the case of `O=c1c(O)c(-c2ccc(O)c(O)c2)oc2cc(O)cc(O)c12` [quercetin], the IC50 (DnaK-DnaJ complex) is reported as 27.6 µM and the “inhibition (up to, maximal)” value (DnaK-DnaJ complex; DnaK 0.6 μM, DnaJ 1 μM) is reported as “up to 67%”.

In the case of `COc1cc(O)c2c(=O)c(O)c(-c3ccc(O)c(O)c3)oc2c1` [rhamnetin], the “activity against DnaK-DnaJ” value (DnaK-DnaJ complex; DnaK 0.6 μM, DnaJ 1 μM) is reported as “inactive”.

(±)-catechin was tested, and the “effect on binding of DnaJ to DnaK” value (DnaK-DnaJ interaction) was “did not inhibit”.

Reference: publication PMC3057461 (Chemistry & biology, 2011)
